Records with an inconclusive call do not appear. Calls of active or inactive are those of the source.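 Rule for the calls, unless noted: active = inhibition over a set limit, the all-compound mean plus 3 SD, in both replicate runs; inconclusive = over that limit in just one replicate run; inactive = at or under that limit in both runs.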
Key:
[1] = S. cerevisiae growth inhibition in permissive medium (OD615), pilot counter-assay for S. cerevisiae lifespan shortening project, permissive growth control (AID 705;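 active = growth inhibition above 25% in both replicates, a cutoff set 3 SD above the mean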); details: OD615, 24 h, at 10 µM, active compounds read high
Procedure, shortened: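 Material: engineered DeaD yeast; compound dosing: one dose 10 µM, DMSO 0.25% final; measure: yeast growth inhibition indicated by reduced 24 h OD615; detection: OD615 turbidity read; incubation: cells pre-grown 4 h, then 24 h compound exposure, 30 °C humidified; medium: permissive synthetic complete medium with raffinose and galactose carbon sources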

[2] = S. cerevisiae growth inhibition in restrictive medium, OD615, pilot screen, restrictive growth control, yeast lifespan reduction project (AID 706;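 active = growth inhibition above a set limit, 3 SD over mean compound inhibition, in both replicates, cut at about 43% in these data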;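 note: modified DeaD lifespan yeast strain shifted to restrictive glucose medium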); details: OD615, 48 h, at 10 µM, active compounds read high
Procedure, shortened: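 material = engineered S. cerevisiae DeaD strain | medium = glucose-based CSMM-D restrictive medium | times = 4 h pre-incubation, 48 h exposure at 30 °C | technique = OD615 absorbance reading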

[3] = doxorubicin toxicity protection in MRP-1 cells – H69AR cells, CellTiter-Glo, duplicate, MRP-1 activator project, pilot screen (AID 807;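 active = viability increase at or above a cutoff of the median across tested compounds plus 3 SD, cut at about 8.5% in these data, passing the limit was not always enough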;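 note: compound pretreatment 18-22 h then 72 h combined with doxorubicin; 0% = doxorubicin alone and 100% = vehicle without doxorubicin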); details: H69AR viability with doxorubicin, CellTiter-Glo luminescence; at 10 µM; active compounds read high
[4] = viability of HCT116 without oncogenic beta-catenin – human colon tumor cells, pilot screen (AID 823;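 active = cell viability at or below a set limit in both duplicate runs, the limit being the all-compound median minus 4 SD, cut at about 23% in these data, passing the limit was not always enough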;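 note: 0% = wells killed by 20 µM Hyamine and 100% = untreated DMSO cell wells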); details: HCT116 beta-catenin knockout viability, CellTiter-Glo, 60 h; at 10 µM; active compounds read low
[5] = RAM pathway blockade in budding yeast – dse1pr::URA3 reporter, 5-FOA selection, pilot screen (AID 869);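 note: 0% = DMSO wells with no growth and 100% = 10 µM 1-NA-PP1 with full growth; RAM network block rescues cells from 5-FOA so hits raise OD615 growth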; details: S. cerevisiae dse1pr::URA3 5-FOA growth, OD615, 2 d; at 10 µM; active compounds read high; strain carries analog-sensitive mutant Cbk1 kinase
[6] = RAM signaling pathway blockade in yeast – S. cerevisiae, Pdr1DBD-CYC8 efflux-inhibited sensitized strain, primary screen (AID 1298;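 active = RAM network inhibition above 8.4% in each of two replicates, 3 SD over the compound average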;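 note: 0% = DMSO untreated cells without growth and 100% = 10 µM 1-NA-PP1 full growth; higher means more yeast growth rescued from 5-FOA killing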); details: S. cerevisiae cbk1-as DSE1-URA3 strain, 5-FOA growth OD615, 2 d; at 50 µM; active compounds read high

Row | SMILES | growth inhibition [1] | growth inhibition [2] | viability increase [3] | viability [4] | inhibition [5] | RAM network inhibition [6]
1 | CCOc1cc(CNC(=O)CN2C(=O)c3ccccc3S2(=O)=O)ccc1OC | -22.6% (inactive) | -10.7% (inactive) | -0.6% (inactive) | 98.1% (inactive) | 1.69% (inactive) | 0.32% (inactive)
2 | N#C/C(=C1\CCCN1)c1ccc2ccccc2n1 | 1.03% (inactive) | 3.25% (inactive) | -4.02% (inactive) | 94.2% (inactive) | 2.02% (inactive) | 3.18% (inactive)
3 | CCOC(=O)N1CCC(NC(=O)C(NC(=O)C2CCCCC2)C(C)C)CC1 (stereo not given) | -6.95% (inactive) | -2.83% (inactive) | -1.25% (inactive) | 93% (inactive) | 2% (inactive) | 6.39% (inactive)
4 | CCOC(=O)c1ccccc1NC(=O)CC1Nc2ccccc2NC1=O (stereo not given) | -2.62% (inactive) | -8.37% (inactive) | -8.1% (inactive) | 55.7% (inactive) | 2.19% (inactive) | 6.39% (inactive)
5 | Cc1nn(CCO)c(C)c1Oc1ccccc1O | 6.79% (inactive) | 4.62% (inactive) | -1.47% (inactive) | 102% (inactive) | 1.96% (inactive) | 1.86% (inactive)
6 | CCC(=O)c1cn(CC(=O)NCC2CCCO2)c2ccccc12 (stereo not given) | 0.725% (inactive) | 12.5% (inactive) | -3.8% (inactive) | 96.7% (inactive) | 2.02% (inactive) | 1.98% (inactive)
7 | Nc1ncnc2c1ncn2C1CCC(CO)C(O)C1 (stereo not given) | 3.96% (inactive) | -0.275% (inactive) | -3.38% (inactive) | 107% (inactive) | 1.32% (inactive) | 3.68% (inactive)
8 | CN(C(=O)c1ccc(NC(=O)c2cnccn2)cc1)C1CCCCC1 | 2.12% (inactive) | 7.4% (inactive) | -1.47% (inactive) | 99.9% (inactive) | 0.62% (inactive) | 6.39% (inactive)
9 | CCCCn1c(C(C)NC(=O)c2cccs2)nc2ccccc21 (stereo not given) | -10.5% (inactive) | -2.79% (inactive) | -3.37% (inactive) | 89% (inactive) | 1.42% (inactive) | 3.28% (inactive)
10 | CCC(=O)c1cc(F)c(N2CCN(S(=O)(=O)c3ccccc3)CC2)cc1C | -21.4% (inactive) | 0.885% (inactive) | 0.77% (inactive) | 59.2% (inactive) | 0.65% (inactive) | 1.67% (inactive)
11 | CCOC(=O)N1CCC(NC(=O)C(Cc2ccccc2)NC(=O)C2CCCCC2)CC1 (stereo not given) | -1.7% (inactive) | 3.73% (inactive) | -2.92% (inactive) | 100% (inactive) | 0.04% (inactive) | 6.59% (inactive)
12 | NC(=O)C1CCN(C(=O)CCCCCn2c(=O)[nH]c3ccsc3c2=O)CC1 | -14% (inactive) | -8.6% (inactive) | -3.22% (inactive) | 96.4% (inactive) | 0.97% (inactive) | 3.54% (inactive)
13 | O=C(C1=C(O)C(=O)N(CCc2ccccc2)C1c1cccnc1)c1ccco1 (stereo not given) | -23.9% (inactive) | -2.02% (inactive) | -3.61% (inactive) | 104% (inactive) | 2.01% (inactive) | 2.81% (inactive)
14 | COCCNC(=O)c1cn(C)c(=O)c2cc(OC)c(OC)cc12 | -20.6% (inactive) | -7.83% (inactive) | -1.73% (inactive) | 95.5% (inactive) | 1.6% (inactive) | 7.53% (inactive)
15 | CCN(CC)C(=O)CSc1nnc(-c2ccccc2)n1N | 3.57% (inactive) | -0.035% (inactive) | -2.74% (inactive) | 93.3% (inactive) | 0.76% (inactive) | -0.62% (inactive)
16 | S=c1nc(-c2ccccc2)n(CCN2CCOCC2)c2c1CCCC2 | -2.79% (inactive) | 19.1% (inactive) | -4.18% (inactive) | 92.6% (inactive) | 1.71% (inactive) | 6.76% (inactive)
17 | CC1(C)OC(=O)C(=C2CCCN2)C(=O)O1 | 0.65% (inactive) | -5.36% (inactive) | -1.34% (inactive) | 105% (inactive) | 0.815% (inactive) | 6.12% (inactive)
18 | COCCCNC(=O)c1ccc(Cn2c(=O)[nH]c3ccccc3c2=O)cc1 | -10.2% (inactive) | -0.91% (inactive) | -5.59% (inactive) | 34.9% (inactive) | 1.89% (inactive) | 5.69% (inactive)
19 | Clc1cccc(CSc2nnc([C@@H]3CCCN3)o2)c1 | -7.24% (inactive) | -0.015% (inactive) | -3.16% (inactive) | 98.9% (inactive) | -0.08% (inactive) | 0.26% (inactive)
20 | CC(=O)Nc1c(C(=O)c2ccc(F)cc2)oc2ccccc12 | -23.1% (inactive) | -4.12% (inactive) | -3.23% (inactive) | 87.4% (inactive) | 2.3% (inactive) | 7.49% (inactive)

Row | SMILES | growth inhibition [1] | growth inhibition [2] | viability increase [3] | viability [4] | inhibition [5] | RAM network inhibition [6]
21 | COc1ccc(CC(=O)Nc2cc(C)c3c(=O)oc4ccccc4c3n2)cc1 | -2.25% (inactive) | 1.88% (inactive) | -4.14% (inactive) | 75.3% (inactive) | 4.06% (inactive) | 7.11% (inactive)
22 | CCOC(=O)C1(c2csc(N)n2)COC(=O)C1 (stereo not given) | -11.9% (inactive) | 0.175% (inactive) | -0.78% (inactive) | 96.8% (inactive) | 2.44% (inactive) | 2.75% (inactive)
23 | COc1ccc(C2C3=C(CC(C)(C)CC3=O)Nc3n[nH]c(C)c32)cc1 (stereo not given) | -9.23% (inactive) | -7.11% (inactive) | -4.1% (inactive) | 93% (inactive) | 1.51% (inactive) | 3.28% (inactive)
24 | CCCc1[nH]nc2c1C(C1CC=CCC1)C(C#N)=C(N)O2 (stereo not given) | 4.52% (inactive) | 6.39% (inactive) | -6.94% (inactive) | 11.9% (active) | -0.015% (inactive) | 1.22% (inactive)
25 | CCOC(=O)C1CCN(C(=O)Cc2c(C(=O)O)[nH]c3ccccc23)CC1 | -13.4% (inactive) | -1.88% (inactive) | -1.36% (inactive) | 90.5% (inactive) | 0.02% (inactive) | 3.12% (inactive)
26 | O=C(Cn1c(=O)sc2ccccc21)Nc1ccc2c(c1)OCCO2 | -22.9% (inactive) | -7.4% (inactive) | -4.54% (inactive) | 93.9% (inactive) | 1.6% (inactive) | 6.6% (inactive)
27 | CC(C)N(C(=O)C1CC(=O)OC12CCCCC2)C(C)C (stereo not given) | 1.46% (inactive) | 3.32% (inactive) | -0.41% (inactive) | 99.1% (inactive) | 1.32% (inactive) | 0.1% (inactive)
28 | CC1(C)Cc2nc(-c3ccccc3)n3cnnc3c2CO1 | -8.06% (inactive) | -4.3% (inactive) | -1.77% (inactive) | 102% (inactive) | 0.36% (inactive) | 4.42% (inactive)
29 | Cc1c(C(=O)NCC2COc3ccccc3O2)oc2ccc(S(=O)(=O)N3CCOCC3)cc12 (stereo not given) | -22% (inactive) | -8.28% (inactive) | -2.13% (inactive) | 42.2% (inactive) | 3.01% (inactive) | 6.17% (inactive)
30 | COc1ccc(C(=O)Nc2ccccc2-c2nnn(CC(=O)NCc3ccco3)n2)cc1 | -1.97% (inactive) | 10% (inactive) | -2.04% (inactive) | 78% (inactive) | 4.12% (inactive) | 7.41% (inactive)
31 | CC(=O)NCCN=Cc1sc2ccccc2c1O | -8.43% (inactive) | -2.56% (inactive) | -2.42% (inactive) | 92.6% (inactive) | -0.315% (inactive) | -0.37% (inactive)
32 | O=C(Nc1nnc(C2CC2)o1)c1ccc(S(=O)(=O)N2CCCc3ccccc32)cc1 | -18.1% (inactive) | -2.5% (inactive) | -5.31% (inactive) | 14.3% (active) | 0.79% (inactive) | -0.41% (inactive)
33 | CC1CCC(NC(=O)Cn2c(=O)[nH]c3ccsc3c2=O)CC1 (stereo not given) | -13.7% (inactive) | -3.85% (inactive) | 1.29% (inactive) | 99.5% (inactive) | 2.09% (inactive) | 4.16% (inactive)
34 | CS(=O)(=O)c1nc(-c2cccs2)cc(C(F)(F)F)n1 | -22.6% (inactive) | 1.86% (inactive) | -8.04% (inactive) | 53.4% (inactive) | 2.05% (inactive) | -0.11% (inactive)
35 | COc1cc(-c2nc3cnccn3c2Nc2ccc3c(c2)OCCO3)ccc1O | -15.6% (inactive) | -2.52% (inactive) | -7.25% (inactive) | 84.5% (inactive) | 2.98% (inactive) | 11.8% (inactive)
36 | CCSc1oc(-c2ccco2)nc1S(=O)(=O)c1ccc(F)cc1 | -15.7% (inactive) | -4.69% (inactive) | -3.11% (inactive) | 79% (inactive) | 0.335% (inactive) | 5.09% (inactive)
37 | C(=N\c1nccs1)/c1c[nH]c2ccccc12 | -17.6% (inactive) | 7.43% (inactive) | -4.92% (inactive) | 92.4% (inactive) | 2.52% (inactive) | 3.02% (inactive)
38 | Cc1cc(C)n2nc(CCc3nc4nc(C)cc(C)n4n3)nc2n1 | 3.12% (inactive) | 4.29% (inactive) | -1.49% (inactive) | 94.8% (inactive) | 0.62% (inactive) | 1.76% (inactive)
39 | Cc1ccc2c(c1)c(C)c(C)n2CC(O)Cn1nnc2ccccc21 (stereo not given) | -9.66% (inactive) | -5.1% (inactive) | -5.06% (inactive) | 82.3% (inactive) | 0.335% (inactive) | 2.28% (inactive)
40 | C=CCNC(=O)c1ccc2c(c1)nnn2C | -16% (inactive) | -12.7% (inactive) | -0.65% (inactive) | 103% (inactive) | 2.63% (inactive) | 4.93% (inactive)
